Source: PubChem BioAssay
OX1R antag-1 = antagonists of human orexin 1 receptor (OX1R); O43613; OX1R-expressing cells, FRET antagonist read-out; inhibition, % at 6.6 µM; hit rate 1.8% among 330,000; in the data active = inhibition mostly above about 38%, no sharp cut-off; inactive = mostly below about 40%
OX1R antag-2 = human HCRTR1 antagonism; CHO/OX1R cells, Fluo-8 calcium fluorescence, orexin A; O43613; hit rate 0.43% among 330,000; AID 434989; inhibition, % at 5 µM;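 active = inhibition above its plate's threshold, mean inhibition of all tested compounds on the plate plus 3 SD, cut at about 37% in these data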
EP2 antag = blocks the human prostaglandin E2 receptor EP2; C6 glioma cells expressing human EP2, cAMP TR-FRET; cells stimulated with saturating PGE2; inhibition, % at 25 µM; AID 1422; hit rate 0.52% among 260,000; P43116;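 active = percent inhibition above 40 after rounding to a whole number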;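 note: rat C6 glioma host cells with rolipram phosphodiesterase inhibitor present; the protocol text gives 20 µM as final concentration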
GPR7 antag = blocks human GPR7 receptor signaling; P48145; GPR7-expressing cells, fluorescence antagonist assay; inhibition, % at 4.4 µM; hit rate 1.1% among 290,000; AID 1861; in the data active = inhibition above about 16%, passing the limit was not always enough;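 note: cells stimulated with the agonist NPW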
Target sequence (P48145 whole entry, looked up): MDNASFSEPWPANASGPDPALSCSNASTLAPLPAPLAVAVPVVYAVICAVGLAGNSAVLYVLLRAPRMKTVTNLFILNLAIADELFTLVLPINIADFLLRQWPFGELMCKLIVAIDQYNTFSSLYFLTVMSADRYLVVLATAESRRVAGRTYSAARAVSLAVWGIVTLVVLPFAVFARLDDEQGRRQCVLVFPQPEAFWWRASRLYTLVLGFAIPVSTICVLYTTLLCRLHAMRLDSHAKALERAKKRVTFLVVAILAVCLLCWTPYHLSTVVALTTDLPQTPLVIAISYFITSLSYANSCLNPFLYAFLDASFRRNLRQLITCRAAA
EP2 mod = EP2 receptor (human) modulation | AID 940 | EP2-expressing cells, cAMP HTRF FRET, PGE2 co-stimulation | induction, % at 25 µM | hit rate 0.83% among 260,000 | P43116;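 active = compounds whose cAMP rise, as percent of the full-agonist control response, exceeds 60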;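 note: rat C6 glioma line stably carrying human EP2 under a CMV promoter; the protocol text gives 20 µM as final concentration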
CHO parental Ca = counter-screen: ATP calcium response change in parental CHO cells; parental CHO-K1, ATP-induced calcium, Fluo-8 fluorescence; inhibition, % at 5.6 µM; hit rate 0.63% among 330,000; AID 463079;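 active = inhibition above that plate's mean sample inhibition plus 3 SD, cut at about 26% in these data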
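Assay system – parental CHO cells · Reagent – ATP stimulus · Detection – intracellular calcium via Fluo-8 no-wash fluorescent dye · Evaluation – percent inhibition of ATP-evoked calcium rise, normalized to controls · Controls – ATP wells versus no-ATP DMSO wells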
A number is an active result; i = inactive; nt = no result given. Most compounds without a hit are left out; they make up all but 3.7% or so of the library.

SMILES	OX1R antag-1	OX1R antag-2	EP2 antag	GPR7 antag	EP2 mod	CHO parental Ca
Cc1ccc(C2CC(c3ccco3)n3ncnc3N2)cc1 (stereo unspecified)	i	i	i	i	i	i
CCn1c(C)nc2cc(C(=O)OC(C(F)(F)C(F)F)C(F)(F)C(F)F)ccc21	i	65.8	nt	i	i	i
CC(Nc1ncnc2sccc12)c1ccccc1 (stereo unspecified)	i	i	nt	i	nt	41.7
O=C(NC(=S)Nc1ccc(F)c([N+](=O)[O-])c1)c1ccccc1F	i	i	i	i	i	i
O=C(O)COc1ccc(Nc2ccccc2)cc1	i	i	i	i	i	i
COc1ccc(Br)cc1-c1nc(CCl)cs1	i	i	i	i	63.2	i
COc1cc(CNc2ccc3[nH]c(=O)[nH]c3c2)ccc1OCC(=O)NC(C)(C)C	i	i	i	i	i	99
CCC(C)(C)n1nnnc1C(c1ccc(OC)c(OC)c1)N1CCN(c2ccccc2)CC1 (stereo unspecified)	i	i	i	18	i	i
CCC(=O)N1C(=O)CCN(C(C)=O)c2ccccc21	i	i	i	i	i	i
CCN(CC)C(=O)C1CC(=O)N(c2ccc(OC)cc2)C1c1ccc(OC)cc1 (stereo unspecified)	i	i	i	i	i	i
Cc1cc(C)cc(NC(=O)C2CCCN(S(=O)(=O)c3c(C)noc3C)C2)c1 (stereo unspecified)	72.3	i	nt	i	nt	i
O=C(CSCc1ccc([N+](=O)[O-])cc1)NN=C1CCCCCC1	i	i	i	i	i	i
Cc1nn(S(=O)(=O)c2ccc(Cl)cc2)c(C)c1Sc1ccc([N+](=O)[O-])cc1	i	i	i	i	i	i
CCOC(=O)C1=C(COC(=O)c2ccc([N+](=O)[O-])s2)NC(=O)NC1C (stereo unspecified)	37	i	nt	nt	nt	i
CCOC(=O)c1c(C)c(/C=N/Nc2ccccc2)n(C)c1C	nt	nt	i	i	i	nt
CCOC(=O)C1=C(C)N(C)C(=S)NC1c1ccccc1Cl (stereo unspecified)	i	i	i	i	i	i
C=CCn1c2ccccc2c2nnc(SCC(=O)Nc3c(C)n(C)n(-c4ccccc4)c3=O)nc21	nt	nt	i	i	i	nt
CSc1ccc(S(=O)(=O)NCC(=O)OC(C)C(=O)NCc2ccccc2)cc1[N+](=O)[O-] (stereo unspecified)	66.9	i	nt	nt	nt	i
Cc1nn(C)cc1C(N)=O	i	i	i	i	i	i
CCOC(=O)c1oc2cccc(O)c2c1C	39	i	i	i	i	i
CCc1nnc(N/N=C/c2cc(Br)c(O)cc2O)n1N	72	i	nt	i	nt	i
Cc1cc(OCC(=O)Nc2ccncc2)c(C)cc1Br	i	i	i	i	i	58
C[C@H](CCC(=O)O)[C@H]1CC[C@@]2(C)[C@@H]3C(=O)C[C@H]4C(C)(C)[C@@H](O)CC[C@]4(C)[C@H]3C(=O)C[C@]12C	nt	nt	46.3	nt	i	nt
COc1ccccc1NS(=O)(=O)c1cc([N+](=O)[O-])ccc1N/N=C/c1c(C)[nH]c2ccccc12	i	46.1	i	i	i	41.2
CC(=O)N(C1=C(O)c2ccccc2C(=O)C1=O)C1CCCCC1	35.8	i	i	i	i	i
SMILES	OX1R antag-1	OX1R antag-2	EP2 antag	GPR7 antag	EP2 mod	CHO parental Ca
O=C(O)CN1C(=O)c2ccc(Oc3ccc([N+](=O)[O-])cc3)cc2C1=O	52.6	i	nt	i	nt	i
COc1ccc(OC)c(N=c2ssnc2Cl)c1	i	i	77	i	i	i
O=c1[nH]c2c(=O)[nH]cnc2nc1-c1ccccc1	40.0	i	nt	nt	nt	i
COc1ccc(C(=O)c2cc([N+](=O)[O-])ccc2N2CCCC2)cc1	i	i	i	i	i	i
COc1cccc(-c2nc3ccc([N+](=O)[O-])cc3o2)c1	i	i	i	i	i	i
CCN(Cc1nc2cc(Cl)ccc2c(=O)[nH]1)C(=O)c1ccc(C)c(NC(=O)c2ccco2)c1	76	i	nt	nt	nt	i
O=C(OCC#CCSc1nnc(-c2cccc3ccccc23)o1)c1cccs1	56	i	i	i	i	i
Cn1c2ccccc2c(=O)c2c(=O)n(Cc3ccco3)c(-c3ccc(C(C)(C)C)cc3)nc21	i	i	i	i	65	i
O=C(Nc1ccccc1C(=O)OCC(=O)N1CCc2ccccc2C1)c1ccco1	80	i	i	i	i	i
CC1CN(C(=O)/C(=C/c2ccco2)NC(=O)c2ccccc2)CC(C)O1 (stereo unspecified)	i	i	nt	i	nt	i
Oc1ccc(-c2nccc(-c3ccc(Cl)cc3Cl)n2)cc1	i	i	i	i	i	i
Cc1ccc(OCC(=O)N2CCN(S(=O)(=O)c3ccc4c(c3)OCCO4)CC2)c(C)c1	i	i	nt	nt	nt	i
Cc1ccc(S(=O)(=O)n2nc(C)c(Br)c2C)c(C)c1C	i	51.6	i	i	i	i
